Measured values taken from article PMC10868446 (Pharmaceutical Biology, 2024).

Legend:
[1] = tested on: CYP450 isoforms (1A2, 2A6, 2C8, 2C9, 2C19, 2D6, 2E1, 3A4); test: Cocktail assay of CYP450 isoform activity in pooled human liver microsomes; type: in vitro ADME; details: pooled HLMs, 100 μM physcion
Summary of the method: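 Single-concentration screen in pooled human liver microsomes with the test compound at 100 μM, a blank negative control and typical isoform inhibitors as positive controls. Incubation was in 100 mM potassium phosphate, pH 7.4, with an NADPH-generating system after 3 min pre-incubation. Reactions were stopped with acetonitrile (trichloroacetic acid for CYP2A6), and probe metabolites were quantified by HPLC. Triplicate; one-way ANOVA against the negative control.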

CYP3A4 = CYP3A4 (Homo sapiens, UniProt P08684); test: Time-dependent inhibition of CYP3A4 in HLMs; type: in vitro ADME
CYP3A4, sequence (P08684 whole entry): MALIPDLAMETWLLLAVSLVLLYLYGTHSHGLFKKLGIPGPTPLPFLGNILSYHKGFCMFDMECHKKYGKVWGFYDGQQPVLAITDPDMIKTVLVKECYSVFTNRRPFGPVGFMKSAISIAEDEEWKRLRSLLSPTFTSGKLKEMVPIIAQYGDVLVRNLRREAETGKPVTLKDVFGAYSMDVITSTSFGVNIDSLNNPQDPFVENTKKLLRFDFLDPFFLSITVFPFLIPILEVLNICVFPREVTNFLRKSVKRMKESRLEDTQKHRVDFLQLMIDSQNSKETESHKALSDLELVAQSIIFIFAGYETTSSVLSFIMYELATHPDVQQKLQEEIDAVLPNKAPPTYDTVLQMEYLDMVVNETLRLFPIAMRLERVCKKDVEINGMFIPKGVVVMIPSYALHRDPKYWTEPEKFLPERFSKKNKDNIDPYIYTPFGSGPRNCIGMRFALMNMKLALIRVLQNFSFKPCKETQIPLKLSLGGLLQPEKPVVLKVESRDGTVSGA

CYP2C9 = CYP2C9 (Homo sapiens, UniProt P11712); test: Time-dependent inhibition of CYP2C9 in HLMs; type: in vitro ADME; details: HLMs pre-incubated with physcion 30 min; incubation 5, 10, 15 and 30 min
CYP2C9, sequence (P11712 whole entry): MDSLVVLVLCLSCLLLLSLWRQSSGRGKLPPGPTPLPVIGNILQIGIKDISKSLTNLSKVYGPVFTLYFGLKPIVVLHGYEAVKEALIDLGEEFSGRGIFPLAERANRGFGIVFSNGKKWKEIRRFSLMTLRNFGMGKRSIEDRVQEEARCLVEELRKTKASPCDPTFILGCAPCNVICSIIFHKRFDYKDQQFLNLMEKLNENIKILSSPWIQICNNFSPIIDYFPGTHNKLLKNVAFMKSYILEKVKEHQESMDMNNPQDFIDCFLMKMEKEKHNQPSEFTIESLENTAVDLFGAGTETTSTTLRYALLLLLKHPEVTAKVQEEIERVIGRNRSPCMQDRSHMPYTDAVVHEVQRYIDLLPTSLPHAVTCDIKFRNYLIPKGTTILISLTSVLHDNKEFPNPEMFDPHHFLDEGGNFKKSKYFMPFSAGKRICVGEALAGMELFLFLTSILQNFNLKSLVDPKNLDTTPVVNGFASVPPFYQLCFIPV
Summary of the method: (§1)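 Two-step format: microsomes were pre-incubated with the test compound for 30 min. A 20 μL aliquot was transferred to a second tube with substrate near Km and started with the NADPH-generating system. Incubations ran 5, 10, 15 and 30 min, were stopped with acetonitrile and centrifuged, and residual activity was measured by HPLC. Triplicate.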

CYP2D6 = CYP2D6 (Homo sapiens, UniProt P10635); test: Time-dependent inhibition of CYP2D6 in HLMs; type: in vitro ADME; details: HLMs pre-incubated with physcion 30 min; incubation 5, 10, 15 and 30 min
CYP2D6, sequence (P10635 whole entry): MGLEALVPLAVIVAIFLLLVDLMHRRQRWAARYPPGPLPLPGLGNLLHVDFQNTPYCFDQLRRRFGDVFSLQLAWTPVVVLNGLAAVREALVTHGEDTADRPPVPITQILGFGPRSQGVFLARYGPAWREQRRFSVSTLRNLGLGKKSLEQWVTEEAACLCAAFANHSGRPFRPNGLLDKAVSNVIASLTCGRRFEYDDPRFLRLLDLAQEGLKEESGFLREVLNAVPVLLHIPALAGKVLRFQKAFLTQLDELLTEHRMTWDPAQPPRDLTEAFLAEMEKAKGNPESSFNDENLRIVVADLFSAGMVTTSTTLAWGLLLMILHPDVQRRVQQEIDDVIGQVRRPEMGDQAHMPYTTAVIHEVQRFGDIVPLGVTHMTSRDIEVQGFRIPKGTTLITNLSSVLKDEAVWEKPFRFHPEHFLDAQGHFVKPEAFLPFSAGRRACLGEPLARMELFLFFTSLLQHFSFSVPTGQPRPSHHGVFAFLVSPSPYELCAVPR
Summary of the method: as §1

[2] = after rhubarb extract administration; ref Ding et al. [2003]; Xun et al. [2019]; cited from earlier work
[3] = rats; after administration of Semen Cassiae extract; ref Yang et al. [2015]; cited from earlier work

Inhibitory effect relative to the positive inhibitors of CYP2C9, 2D6 and 3A4 [1]: weaker than the positive inhibitors
KI (time-dependent inhibition of CYP3A4) (CYP3A4; 0–50 μM physcion, substrate approx. 4-fold Km, 0–30 min): 3.10 µM⁻¹
Time dependence of CYP3A4 inhibition (CYP3A4; HLMs pre-incubated with physcion 30 min, incubation 5, 10, 15 and 30 min): time-dependent
Time dependence of CYP2C9 inhibition (CYP2C9): not influenced
Time dependence of CYP2D6 inhibition (CYP2D6): not influenced
SMILES: COc1cc(O)c2c(c1)C(=O)c1cc(C)cc(O)c1C2=O [physcion, Physcion]
Effect on activity of the major CYP450 isoforms ([1]; compared with negative control): Only the activity of CYP2C9, 2D6 and 3A4 was inhibited
Maximum concentration of physcion [2]: 0.032 µg/mL
Time at which the maximum concentration was reached [2]: 2 h
Maximum plasma concentration [3]: 461.85 ± 266.77 ng/mL
Time of maximum plasma concentration [3]: 0.167 ± 0.002 h
